Measurements taken from article PMC4338372 (FEBS Open Bio, 2015).

Tests used:
[1] = molecular target: SH3 domain of Hck (SH3Hck) (Homo sapiens, UniProt P08631); assay: Pull-down of 6His-ELMO1 constructs on immobilized GST-SH3Hck; assay type: binding; details: bacterially expressed 6His-ELMO1; 1 h at 4 °C; anti-polyHistidine western blot
Outline: (§1)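 GST-tagged SH3 domains (Hck residues 77–141; human DOCK180 residues 9–69) and 6His-ELMO1 (wild type 1–727, 532–727 and 532–707) were made in E. coli BL21(DE3) (1 mM IPTG, LB, 3 h, 37 °C). ELMO1 was purified by Ni–NTA and gel filtration, GST fusions on glutathione resin. ELMO1 was incubated with resin-bound SH3 (1 mg/ml) for 1 h at 4 °C in pH 7.5 Hepes buffer. Beads were washed three times, eluted denaturing, and analysed by SDS–PAGE and anti-His immunoblot.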

[2] = test system: SH3 domain of DOCK180 (SH3DOCK); assay: Pull-down of 6His-ELMO1 constructs on immobilized GST-SH3DOCK; assay type: binding, human; details: bacterially expressed 6His-ELMO1; 1 h at 4 °C; anti-polyHistidine western blot
Outline: as §1

SH3Hck = assay: Solid-phase enzyme immunoassay; assay type: binding; details: preliminary solid-phase enzyme immunoassay; data not shown
CLIP-SH3Hck = assay: FRET of SNAP-ELMO1 constructs and CLIP-SH3Hck in HEK293T cells by flow cytometry; assay type: cell-based; details: HEK293T co-transfected with CLIP-SH3Hck; control CLIP-SH3Hck alone

Sequence of SH3 domain of Hck (SH3Hck) (P08631 77-141): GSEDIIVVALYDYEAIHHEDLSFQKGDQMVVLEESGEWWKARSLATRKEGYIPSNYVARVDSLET

B1: ELMO1–727: wild type (murine) ELMO1 protein (protein)
chain: MPPPSDIVKVAIEWPGAYPKLMEIDQKKPLSAIIKEVCDGWSLANHEYFALQHADSSNFYITEKNRNEIKNGTILRLTTSPAQNAQQLHERIQSSSMDAKLEALKDLASLSRDVTFAQEFINLDGISLLTQMVESGTERYQKLQKIMKPCFGDMLSFTLTAFVELMDHGIVSWDTFSVAFIKKIASFVNKSAIDISILQRSLAILESMVLNSHDLYQKVAQEITIGQLIPHLQGTDQEIQTYTIAVINALFLKAPDERRQEMANILAQKQLRYIILTHVIRAQRAINNEMAHQLYVLQVLTFNLLEDRMMTKMDPQDQAQRDIIFELRRIAFDAESEPNNSSGSMEKRKSMYTRDYKKLGFINHVNPAMDFTQTPPGMLALDNMLYFAKHHQDAYIRIVLENSSREDKHECPFGRSSIELTKMLCEILKVGELPSETCNDFHPMFFTHDRSFEEFFCICIQLLNKTWKEMRATSEDFNKVMQVVKEQVMRALTTKPSSLDQFKSKLQNLSYTEILKIRQSERMNQEDFQSRPILELKEKIQPEILELIKQQRLNRLVEGTCFRKLNARRRQDKFWYCRLSPNHKVLHYGDLEESPQGEVPHDSLQDKLPVADIKAVVTGKDCPHMKEKGALKQNKEVLELAFSILYDSNCQLNFIAPDKHEYCIWTDGLNALLGKDMMSDLTRNDLDTLLSMEIKLRLLDLENIQIPDAPPPIPKEPSNYDFVYDCN
modifications: left off: 6His (TEV cleavable), end not stated, kept
[1]
  pull-down by immobilized GST-SH3Hck: successfully pulled-down
[2]
  pull-down by immobilized GST-SH3DOCK: successfully pulled-down

B2: ELMO532–727: C-terminal domain of ELMO1 with the polyproline motif (protein)
chain: PILELKEKIQPEILELIKQQRLNRLVEGTCFRKLNARRRQDKFWYCRLSPNHKVLHYGDLEESPQGEVPHDSLQDKLPVADIKAVVTGKDCPHMKEKGALKQNKEVLELAFSILYDSNCQLNFIAPDKHEYCIWTDGLNALLGKDMMSDLTRNDLDTLLSMEIKLRLLDLENIQIPDAPPPIPKEPSNYDFVYDCN
modifications: left off: 6His (TEV cleavable), end not stated, kept
SH3Hck
  dissociation rate of SH3Hck: ten-micromolar range
[1]
  pull-down by immobilized GST-SH3Hck: specifically pulled-down
CLIP-SH3Hck
  median FRET intensity compared to control cells: significantly higher median FRET intensity compared to control cells
[2]
  pull-down by immobilized GST-SH3DOCK: efficiently pulled-down

B3: ELMO532–707: C-terminal domain of ELMO1 without the polyproline motif (protein)
chain: PILELKEKIQPEILELIKQQRLNRLVEGTCFRKLNARRRQDKFWYCRLSPNHKVLHYGDLEESPQGEVPHDSLQDKLPVADIKAVVTGKDCPHMKEKGALKQNKEVLELAFSILYDSNCQLNFIAPDKHEYCIWTDGLNALLGKDMMSDLTRNDLDTLLSMEIKLRLLDLENIQIP
modifications: left off: 6His (TEV cleavable), end not stated, kept
[2]
  pull-down by immobilized GST-SH3DOCK: efficiently pulled-down
